Screening results deposited in PubChem by several laboratories.
H9c2 protect = modulators protecting cardiomyocytes from myocardial damage | H9c2 cardiomyocytes, H2O2 injury protection, ATPLite, 2 h | protection from H2O2 cell death, % at 20 µM | 0.63% of 360,000 active | AID 588492;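 active = compounds giving at least 50% protection of heart cells from peroxide-induced death in the single-dose screen, raw or plate-pattern-corrected value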
H9c2 TAG inh = reduces triacylglycerol accumulation in H9c2 cells. Nile Red lipid (TAG) fluorescence; cells loaded with 200 µM oleic acid. inhibition, % at 12.5 µM. 0.66% of 230,000 active;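 active = pattern-corrected inhibition of lipid staining of at least 50% with the nuclear-stain viability signal not falling by more than 50%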
Tn6 DDE FP = disrupts Tn6 cyclic peptide binding to fibrin D-Dimer-E complex; P02675; 0.21% of 370,000 active; inhibition, % at 8.3 µM; Fibrin DD(E) TRITC-Tn6 fluorescence polarization displacement;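 active = inhibition above a per-campaign cutoff: mean of compounds within control limits plus 3 SD, cut at about 15% in these data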
DDE Tn7 FP inh = DD(E)-Tn7 binding inhibition, primary FP screen; FP displacement of FITC-Tn7 peptide from fibrin DD(E); 0% = median of compound wells per plate; inhibition, % at 8.3 µM; 0.13% of 370,000 active; AID 720508;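 active = inhibition above the mean of compounds falling within the control limits plus 3 SD of them, cut at about 14% in these data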
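Assay system: human fibrin DD(E) protein / Input: 2 µM fibrin DD(E) / Benchmarks: high control of 10 µM Aha-Tn7 peptide / Measured by: fluorescence polarization of the labelled Tn7 tracer / Medium: Tris buffer with calcium and detergent, pH 7.8 / Timing: 10 min compound pre-incubation, 3 h probe incubation at room temperature / Repeats: one replicate per compound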
DAGLB inhibitor = blocks human DAGLB lipase activity; Q8NCG7; HEK293T DAGLB membrane lysate, EnzChek fluorogenic substrate; inhibition, % at 5.17 µM; 0.059% of 340,000 active; in the data active = inhibition above about 34%
Target sequence (Q8NCG7 whole entry, looked up): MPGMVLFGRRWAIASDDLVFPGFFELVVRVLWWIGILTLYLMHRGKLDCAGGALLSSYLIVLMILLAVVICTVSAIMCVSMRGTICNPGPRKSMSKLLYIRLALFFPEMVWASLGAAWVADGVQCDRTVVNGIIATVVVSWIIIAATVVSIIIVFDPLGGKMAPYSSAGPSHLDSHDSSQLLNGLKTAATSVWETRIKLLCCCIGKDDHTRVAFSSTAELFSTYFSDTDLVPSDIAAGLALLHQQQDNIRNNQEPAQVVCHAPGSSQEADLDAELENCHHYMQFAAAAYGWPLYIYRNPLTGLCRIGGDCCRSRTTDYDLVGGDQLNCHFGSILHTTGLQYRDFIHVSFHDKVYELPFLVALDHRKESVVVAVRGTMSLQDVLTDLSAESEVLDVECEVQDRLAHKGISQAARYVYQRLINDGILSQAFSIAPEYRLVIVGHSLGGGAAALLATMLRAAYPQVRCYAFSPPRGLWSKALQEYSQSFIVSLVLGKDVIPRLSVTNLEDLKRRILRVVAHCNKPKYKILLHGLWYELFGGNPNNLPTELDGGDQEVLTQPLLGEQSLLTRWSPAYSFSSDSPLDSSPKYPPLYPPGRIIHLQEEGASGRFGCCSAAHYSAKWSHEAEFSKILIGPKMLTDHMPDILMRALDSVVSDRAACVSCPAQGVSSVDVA
MT1-MMP act inh = blocks activation of human MT1-MMP; AID 651647; HT1080 RFP-PRO-GFP cells, GFP/RFP ratio fluorescence, overnight; percent of plate control window, DMSO zero; P50281; GFP/RFP ratio change, % at 20 µM; 0.061% of 360,000 active;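 active = GFP/RFP ratio change of at least 30% with cell ATP level not reduced by more than half and red fluorescence within 50% of control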
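Assay system: RFP-PRO-GFP reporter HT1080 cells; read-out basis: GFP/RFP fluorescence ratio; benchmarks: DMSO wells and RFP-L50D-GFP cells; doses: 20 µM single dose, 1% DMSO; schedule: overnight cell settling, then overnight compound exposure, 37 °C, 5% CO2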
TAG conf = confirmation of triacylglycerol accumulation inhibitors | shares compounds with H9c2 TAG inh | H9c2 lipid accumulation, Nile Red fluorescence; cells loaded with 200 µM oleic acid | inhibition, % at 12.5 µM | 71% of 990 active;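 active = mean inhibition across replicates of 40% or more; inactive = mean inhibition below 40%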
Each line names hits and unclear results; the compound was inactive in the other large screens (follow-up assays come after a bar, where shown). The list is not random: actives were taken first. Their share in the collection is about 1.4%.

CCC(C)(C)NC(=O)C(c1ccc(C)cc1)N(Cc1ccco1)C(=O)CCC(=O)Nc1nccs1 (centres undefined)	H9c2 TAG inh 66 | TAG conf 65
O=C(Nc1ccc2c(c1)OCO2)c1cc(C2CCCCN2S(=O)(=O)Cc2ccccc2)on1 (centres undefined)	none (no result: DAGLB inhibitor)
CCc1nnc(NC(=O)CCC(=O)N2CCN(Cc3ccccc3)CC2)s1	none (no result: H9c2 TAG inh)
CC(C)CCNCC(O)CON=C1c2ccccc2-c2ccccc21 (centres undefined)	H9c2 TAG inh 64.2 | TAG conf 41.7
COc1cc(-c2cc(C(=O)NCc3ccc(S(N)(=O)=O)cc3)c3ccccc3n2)cc(OC)c1OC	none (no result: H9c2 TAG inh)
COC(=O)[C@]12C[C@H](CC(=O)N3CCC(c4ccccc4)CC3)C(=O)N(Cc3ccco3)C1=C[C@H](C(C)(C)C)O[C@@H]2C	none (no result: H9c2 protect, H9c2 TAG inh, DAGLB inhibitor, MT1-MMP act inh)
CCc1c(C2(O)CCCCC2)[nH]c2cnccc12	H9c2 TAG inh 51 | TAG conf inactive
CCOC(=O)c1cnc2ccc(OCC)cc2c1N1CCN(c2ccccc2)CC1	H9c2 TAG inh 52.8 | TAG conf inactive
COc1ccc(-n2ccnc2SCC(=O)NC2CCCC2)c(OC)c1	H9c2 TAG inh 71.1 | TAG conf inactive
Clc1cccc(Nc2nc(-c3ccncc3)cs2)c1	H9c2 TAG inh 80.7 | TAG conf 59.4
C#CCN(C[C@@H]1[C@@H](OC(=O)NCc2ccco2)[C@@H](OC(=O)NCc2ccco2)CN(C(=O)OC(C)C)N1C(=O)OC(C)C)S(=O)(=O)c1ccc(C)cc1	H9c2 TAG inh 55 | TAG conf 62
CCOc1ccc(N(CC)C(=O)c2nn(-c3ccc(OC)cc3)c(=O)c3c2c2ccccc2n3C)cc1	none (no result: H9c2 TAG inh)
O=C(NCCc1c[nH]c2ccccc12)OCc1cn(Cc2cc(F)cc(F)c2)nn1	none (no result: H9c2 protect, H9c2 TAG inh, DAGLB inhibitor, MT1-MMP act inh)
CCC(C)(C)NC(=O)C(c1ccc(OC)cc1)N(Cc1ccco1)C(=O)CCC(=O)Nc1cc(C)on1 (centres undefined)	H9c2 TAG inh 70 | TAG conf 57
COc1ccc(-n2nc(C(=O)Nc3ccc4c(c3)OCO4)c3c4ccccc4n(C)c3c2=O)cc1	H9c2 TAG inh 66 | TAG conf 44
C=CCN1[C@H](Cc2ccccc2)COc2cccc(N3CCSCC3)c2S1(=O)=O	none (no result: H9c2 protect, H9c2 TAG inh, DAGLB inhibitor, MT1-MMP act inh)
COc1ccc(CNC(=O)Nc2nc(C(N)Cc3ccc(C(F)(F)F)cc3)cs2)cc1 (centres undefined)	H9c2 TAG inh 61.3 (no result: DAGLB inhibitor) | TAG conf inactive
O=C1OCCN1C(=O)[C@H]1[C@H](c2ccc(Cl)cc2)C(c2ccc(F)cc2)=NN1c1ccc(Br)cc1	H9c2 TAG inh 104.9 | TAG conf inactive
CN(CC(=O)Nc1c(Cl)cccc1Cl)C(=O)CCC(=O)c1ccccc1	none
Cc1ccc(NC(=O)c2cc3ccccc3o2)cc1S(=O)(=O)N(C)C	H9c2 TAG inh 70 | TAG conf inactive
S=c1[nH]nc(-c2cc(-c3ccccc3)n[nH]2)n1N=Cc1cccc(OCc2ccccc2)c1	none (no result: H9c2 protect, H9c2 TAG inh, DAGLB inhibitor, MT1-MMP act inh)
Cc1cccn2c(=O)c3cc(C(=O)NC4CCCC4)c(=N)n(C4CCCC4)c3nc12	H9c2 TAG inh 51.4 | TAG conf 44.2
CC1CC(C)CN(C(=O)C2CCN(S(=O)(=O)c3ccc4c(c3)CC(C)N4C(=O)C3CC3)CC2)C1 (centres undefined)	none (no result: H9c2 TAG inh)
COc1ccc(-n2nc(C(=O)Nc3ccc(OC)c(OC)c3)c3c4ccccc4n(C)c3c2=O)cc1	H9c2 TAG inh 82 | TAG conf inactive
CCCCCCCCN1C(=O)[C@@H](CC(=O)N2CCN(C(=O)c3ccco3)CC2)C[C@@]2(C(=O)OC)C1=C[C@H](COCc1ccccc1)O[C@@H]2C	none (no result: H9c2 protect, H9c2 TAG inh, DAGLB inhibitor, MT1-MMP act inh)
CSc1ccc(C2=C/C(=C3/SC(=S)NC3=O)c3ccccc3O2)cc1	H9c2 TAG inh 59.3 | TAG conf 58.1
O=C(Nc1ccc(-c2csc(Nc3ccc(Cl)cc3)n2)cc1)c1cc([N+](=O)[O-])cc(C(F)(F)F)c1	H9c2 TAG inh 50.8 | TAG conf 57.4
CN(C)CCCN1c2ccccc2Sc2ccccc21	H9c2 protect 50.2, H9c2 TAG inh 60.5 | TAG conf 47.0
CCCc1cc(C(=O)N/N=C/c2ccc(CC)s2)c2ccccc2n1	H9c2 TAG inh 56.1 | TAG conf 60.9
O=C(Cc1nnc(NC(=O)c2ccccc2)s1)N/N=C/c1cccc(O)c1	none (no result: H9c2 TAG inh)
